Screens from PubChem.
The list is not random: actives were taken first. Their share in the collection is about 1.7%.
Vif inh – blocks HIV Vif function; HEK293T cells, Vif self-association by quenched fluorescence, imaging, 24 h; inhibition, % at 7.49 µM; actives 0.35% (n = 340,000); AID 602346; in the data active = inhibition above about 50%, passing the limit was not always enough
Myeloid diff 2 – myeloid differentiation induction; ER-HoxA9 myeloid progenitors, lysozyme-GFP differentiation, flow cytometry; calls only at 10 µM; actives 1% (n = 360,000);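 active = normalized GFP-positive differentiation at or above the plate's own cutoff, the solvent-only control mean plus 3 SD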;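 also: cells exposed to compound for four days before flow analysis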
Pemphigus Ab inh – inhibitors of pemphigus antibody binding to human desmoglein-3; P32926; DSG3-coupled beads, scFv-anti-DSG3-GFP binding, flow cytometry; hits give low values; binding (percent of control), % at 10 µM; actives 0.48% (n = 310,000);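 active = binding more than 3 SD below its plate's average and above zero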;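 also: hits lower antibody fragment binding to DSG3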
Target sequence (P32926 whole entry, looked up, the tested form may be a part): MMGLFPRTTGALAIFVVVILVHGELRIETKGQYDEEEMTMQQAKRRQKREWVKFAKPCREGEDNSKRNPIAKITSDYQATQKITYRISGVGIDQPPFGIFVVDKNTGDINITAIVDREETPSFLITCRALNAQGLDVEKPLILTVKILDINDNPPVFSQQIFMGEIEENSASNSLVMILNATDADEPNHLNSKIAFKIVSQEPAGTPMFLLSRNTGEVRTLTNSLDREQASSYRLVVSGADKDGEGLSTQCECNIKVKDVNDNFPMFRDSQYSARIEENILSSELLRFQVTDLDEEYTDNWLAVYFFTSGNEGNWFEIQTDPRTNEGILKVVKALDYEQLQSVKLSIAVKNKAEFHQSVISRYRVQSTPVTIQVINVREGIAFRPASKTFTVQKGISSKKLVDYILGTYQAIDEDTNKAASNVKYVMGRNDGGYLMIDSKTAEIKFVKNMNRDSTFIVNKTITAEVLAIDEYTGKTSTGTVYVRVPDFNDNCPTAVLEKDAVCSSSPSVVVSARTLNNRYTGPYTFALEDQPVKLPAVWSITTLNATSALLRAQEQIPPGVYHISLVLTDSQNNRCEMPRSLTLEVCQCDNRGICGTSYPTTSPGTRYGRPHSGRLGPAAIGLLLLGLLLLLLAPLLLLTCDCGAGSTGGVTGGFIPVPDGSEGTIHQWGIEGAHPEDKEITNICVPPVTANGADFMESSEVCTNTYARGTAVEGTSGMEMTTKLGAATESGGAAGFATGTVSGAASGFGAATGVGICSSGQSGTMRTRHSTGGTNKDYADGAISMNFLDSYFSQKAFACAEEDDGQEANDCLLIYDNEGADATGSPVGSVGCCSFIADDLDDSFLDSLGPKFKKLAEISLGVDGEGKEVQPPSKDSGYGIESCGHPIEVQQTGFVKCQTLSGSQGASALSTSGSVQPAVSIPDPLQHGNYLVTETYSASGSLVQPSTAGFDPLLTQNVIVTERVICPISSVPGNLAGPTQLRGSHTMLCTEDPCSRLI
T cell HTS – T cell immune modulation candidate; actives 0.068% (n = 330,000); response (vesicle binding), % at 7 µM; 2C CD8+ T cell-vesicle binding, flow cytometry; hits give low values; AID 2052;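 active = response, share of CD8 T cells binding vesicles, and their 90th percentile fluorescence all below set limits, cut at about 80% in these data, passing the limit was not always enough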;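 also: values below 100% mean blocked vesicle binding to the CD8+ T cells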
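Material: murine 2C transgenic CD8+ T lymphocytes / Also added: QL9-peptide-loaded Drosophila micro-vesicles bearing Ld, ICAM-1 and B7-1 / Schedule: binding step 1.5 h, 37 °C, antibody labelling 20 min, ice / Signal: flow cytometry, PE anti-B7-1 (FL2) versus Alexa647 anti-CD8 (FL8), PFA-fixed / Evaluation: percent CD8+ FL2 mean versus row control / Benchmarks: naked versus QL9-loaded vesicles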
Myeloid diff – compounds promoting myeloid differentiation. shares compounds with Myeloid diff 2. ER-HoxA9 myeloid progenitors, GFP/Mac1 double-positive flow. calls only. actives 2% (n = 2,300);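 active = share of green or green-and-red cells above 9 and 9% in run 1 or 4 and 3% in run 2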
GFP autofluor – compound fluorescence in myeloid differentiation counter-screen; shares compounds with Myeloid diff 2; ER-HoxA9 myeloid progenitors, no estrogen, GFP autofluorescence flow cytometry; vehicle wells 0%, positive control 100%; fluorescence response, % (no concentration beside the values); actives 7.4% (n = 2,300);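 active = over 5% cells positive for green fluorescent reporter, or over 2% positive for both it and APC stain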
Hits are given with their value; n = inactive; x = no result shown; + = active, no number.

SMILES	Vif inh	Myeloid diff 2	Pemphigus Ab inh	T cell HTS	Myeloid diff	GFP autofluor
CCN(CC)C(=O)c1ccc(NC(=O)c2cccc(S(=O)(=O)N3CCN(Cc4ccccc4)CC3)c2)cc1	n	n	n	n	n	n
CN(CCOc1ccc(C=C2C(=O)NC(=O)NC2=O)cc1)c1ccccn1	n	n	n	n	n	n
CCOP(=S)(OCC)c1ccc(N(C)C)cc1	n	+	n	n	n	n
CN(C/N=C(\N)N[N+](=O)[O-])S(=O)(=O)c1ccccc1	n	n	n	n	x	x
CC(=O)N(C)CC#CCN1CCC(O)CC1	x	n	n	n	x	x
O=C(CCc1ccccc1)N1Cc2cc(N3CCOCC3)ccc2-n2nncc2C1	n	n	x	x	x	x
CCN(CC)C(=O)c1ccc(NC(=O)c2cc(S(=O)(=O)N3CCCCCC3)ccc2OC)cc1	n	n	n	n	x	x
Cc1nn(Cc2ccccc2)c(Cl)c1C(=O)OC(C)C(=O)Nc1ccc(F)cc1Cl (stereo not given)	n	n	n	n	n	n
CCc1ccc(NC(=O)C(C)OC(=O)c2c(C)nn(Cc3ccccc3)c2Cl)cc1 (stereo not given)	n	n	n	n	x	x
Fc1ccccc1N1CCN(Cc2ccc3c(c2)OCO3)CC1	n	n	n	n	n	n
COC(=O)C1=C(c2ccc(F)cc2F)C[C@@H]2CC[C@H]1N2C(=O)NCCOc1ccccc1	x	n	n	n	x	x
COC(=O)C1=C(c2ccc(C(C)=O)cc2)C[C@@H]2CC[C@H]1N2C(=O)NC1Cc2ccccc2C1	n	n	n	n	x	x
CCCCn1nnnc1C(CC)N1CCC2(CC1)C(=O)NCN2c1ccccc1 (stereo not given)	n	n	x	x	x	x
Cc1cc(NC(=O)COC(=O)c2c(C)nn(Cc3ccccc3)c2Cl)no1	n	n	n	n	+	n
CCc1cc2c(cc1-c1csc(C/C(N)=N/O)n1)C(C)(C)CCC2(C)C	x	+	n	x	n	n
Cc1ccc(C(O)(C(=O)OC(C)C)C(O)c2ccccc2)cc1 (stereo not given)	x	n	x	x	x	x
Cc1ccc(N=C(/N=C(\N)N[N+](=O)[O-])Nc2ccc(C)cc2)cc1	n	n	n	n	n	n
CC1CCCC(C)N1/N=C/c1c[nH]c2ccc(Br)cc12 (stereo not given)	n	n	n	n	n	n
COc1ccc(C2=NCC(=O)N(CC(=O)NCc3ccco3)c3sc4c(c32)CCCC4)cc1	n	n	76	n	n	n
CCOC(=O)C1SC2(C(F)(F)F)CC1(O)c1c(C)cc(C)nc1O2 (stereo not given)	n	+	n	n	n	n
COC(=O)C1=C(c2ccc(F)cc2OCc2ccccc2)C[C@@H]2CC[C@H]1N2C(=O)NCc1cc(C)oc1C(F)(F)F	n	n	n	n	x	x
O=c1[nH]c(=S)[nH]c(O)c1N=Nc1ccc2c(c1)OCCO2	n	+	n	n	n	n
O=c1c2ccccc2nc(/C=C/c2ccc(O)c(O)c2)n1-c1ccccc1	n	n	n	n	n	n
COc1ccc(OCCOc2cccc(C=C3C(=O)NC(=O)NC3=O)c2)cc1	x	x	x	n	x	x
O=c1[nH]c(=S)n(C2CC2)c(O)c1/C=N/Nc1cccc2ccccc12	n	n	n	n	n	n
SMILES	Vif inh	Myeloid diff 2	Pemphigus Ab inh	T cell HTS	Myeloid diff	GFP autofluor
O=[N+]([O-])c1ccc(N2CCCCCC2)c2nonc12	x	n	n	x	x	x
COc1ccc(C2C(C(=O)N3CCC4(CC3)OCCO4)c3cc(OC)c(OC)cc3C(=O)N2C)cc1 (stereo not given)	n	n	x	n	n	n
O=c1[nH]c(=S)[nH]c(O)c1N=Nc1ccc2c(c1)OCO2	n	n	n	n	x	x
OCC[n+]1c2ccccc2nc2ccc(N3CCOCC3)cc21	n	+	n	n	n	n
COC(=O)[C@]1(C)C[C@H]1[C@H](NP(=O)(c1ccccc1)c1ccccc1)c1ccccc1	n	n	n	n	n	n
O=c1[nH]c(=S)n(C2CC2)c(O)c1/C=N/Nc1ccccc1	n	n	n	n	x	x
CN(c1ccc(O)cc1)c1ccc([N+](=O)[O-])c2nonc12	n	+	n	x	n	n
C[C@]12CCC(=O)C=C1CCC1C2CC[C@@]2(C)C1CC[C@@]2(O)CC#N (stereo not given in full)	n	+	n	n	n	n
COc1ccc2c(C)c(CC(=O)N3C[C@H]4C[C@@H](C3)c3cccc(=O)n3C4)c(=O)oc2c1C	n	n	x	n	x	x
